Data from ChEMBL document CHEMBL1158417, “Phosphonate analogues of cyclopropavir phosphates and their E-isomers. Synthesis and antiviral activity” (Bioorg Med Chem, 2009).

Tests used:
Human alphaherpesvirus 3 [1] = assay: Antiviral activity against Varicella zoster virus in HFF assessed as inhibition of virus-induced cytopathic effect; assay type: functional, organism-based
How it was run: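 VZV in HFF culture; antiviral activity read by cytopathic effect (CPE) inhibition assay.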

Human gammaherpesvirus 4 [2] = assay: Antiviral activity against Epstein-Barr virus in human Akata cells by DNA hybridization assay; assay type: functional, organism-based; details: human gammaherpesvirus 4, Akata
How it was run: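 EBV replication measured by DNA hybridization assay in Akata cells.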

Human betaherpesvirus 5 [3] = assay: Antiviral activity against drug-resistant Human cytomegalovirus E8 isolate expressing UL97 phosphotransferase with two point mutation in UL97 gene by plaque reduction assay; assay type: functional, organism-based; details: Human betaherpesvirus 5, E8
How it was run: (§1)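 Plaque reduction with HCMV Towne background strains: wild-type, 2696r (most of UL97 deleted) and E8 (two UL97 point mutations); four drug concentrations, each in duplicate; EC50 read from plaque counts.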

HFF [4] = assay: (§2) Cytotoxicity against HFF by neutral red uptake assay; assay type: cell-based; details: human, hff
How it was run: (§3)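 HFF cultures; cytotoxicity determined by neutral red uptake.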

[5] = Cytotoxicity against human Akata cells; assay type: cell-based
MEF = assay: (§4) Cytotoxicity against MEF; assay type: cell-based; details: mouse, mef
Human betaherpesvirus 5 [6] = assay: Antiviral activity against Human cytomegalovirus AD169 in HFF by cytopathic effect (CPE) inhibition assay; details: Human betaherpesvirus 5, AD169
HFF [7] = assay: (§5) Cytotoxicity against HFF by visual cytotoxicity assay; assay type: cell-based; details: human, hff
How it was run: (§6)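 Uninfected HFF cultures scored by visual inspection for cytotoxicity in cells unaffected by virus.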

Human alphaherpesvirus 1 [8] = assay: Antiviral activity against Herpes simplex virus type 1 in african green monkey BSC1 cells by plaque reduction assay; assay type: functional, organism-based; details: Human alphaherpesvirus 1, BSC-1
How it was run: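 HSV-1 plaque reduction in BSC-1 cells; cytotoxicity determined in replicating KB cells.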

Human betaherpesvirus 5 [9] = assay: Antiviral activity against Human cytomegalovirus Towne in HFF by plaque reduction assay; assay type: functional, organism-based; details: Human betaherpesvirus 5, Towne
How it was run: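 HCMV Towne or AD169 grown in human foreskin fibroblast (HFF) cultures; plaque reduction read-out for EC50; cytotoxicity judged visually in HFF cells not infected by virus.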

Murid betaherpesvirus 1 = assay: Antiviral activity against Murine cytomegalovirus in MEF by plaque reduction assay; assay type: functional, organism-based
How it was run: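 Murine CMV titrated by plaque reduction in mouse embryonic fibroblasts (MEF); EC50 from plaque counts.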

Human betaherpesvirus 5 [10] = assay: Antiviral activity against cyclopropavir-resistant Human cytomegalovirus 2696r expressing most of UL97 phosphotransferase sequence deleted mutant by plaque reduction assay; assay type: functional, organism-based; details: Human betaherpesvirus 5, 2696r; how it was run: as §1
Human alphaherpesvirus 1 [11] = assay: Antiviral activity against Herpes simplex virus type 1 in HFF assessed as inhibition of virus-induced cytopathic effect; assay type: functional, organism-based
How it was run: (§7)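 HSV-1 and HSV-2 tested in HFF cultures by inhibition of virus-induced cytopathic effect (CPE); cytotoxicity measured by neutral red uptake.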

KB = assay: (§8) Cytotoxicity against human replicating KB cells; assay type: cell-based; details: kb
How it was run: (§9)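 Cytotoxicity measured in replicating KB cells, run alongside HSV-1 assays in BSC-1 cells.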

Human betaherpesvirus 5 [12] = assay: Antiviral activity against Human cytomegalovirus Towne expressing wild type UL97 phosphotransferase by plaque reduction assay; assay type: functional, organism-based; details: Human betaherpesvirus 5, Towne; how it was run: as §1
Human alphaherpesvirus 2 = assay: Antiviral activity against Herpes simplex virus type 2 in HFF assessed as inhibition of virus-induced cytopathic effect; assay type: functional, organism-based; how it was run: as §7
Human alphaherpesvirus 3 [13] = assay: Antiviral activity against Varicella zoster virus in HFF by plaque reduction assay; assay type: functional, organism-based
How it was run: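 VZV in HFF culture; antiviral activity measured by plaque reduction assay.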

Human alphaherpesvirus 1 [14] = assay: Antiviral activity against Herpes simplex virus type 1 in african green monkey BSC1 cells by ELISA; assay type: functional, organism-based; details: Human alphaherpesvirus 1, BSC-1
How it was run: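 HSV-1 in BSC-1 cells, viral antigen measured by ELISA; cytotoxicity determined in replicating KB cells.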

[15] = as §5; assay type: cell-based; details: human, HFF cells; how it was run: as §6
Human betaherpesvirus 5 [16] = assay: Antiviral activity against Human cytomegalovirus AD169 in HFF by cytopathic effect assay; assay type: functional, organism-based; details: Human betaherpesvirus 5, AD169
How it was run: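 HCMV strain AD169 grown in human foreskin fibroblast (HFF) cultures; antiviral effect read as inhibition of virus-induced cytopathic effect (CPE).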

[17] = as §2; assay type: cell-based; details: human, HFF cells; how it was run: as §3
[18] = as §4; assay type: cell-based; details: mouse, MEF cells
[19] = as §8; assay type: cell-based; details: KB cells; how it was run: as §9
[20] = Cytotoxicity against human CEM cells; assay type: cell-based; details: CCRF-CEM cells
[21] = Cytotoxicity against human Daudi cells; assay type: cell-based
Human gammaherpesvirus 4 [22] = assay: Antiviral activity against Epstein-Barr virus in human H1 cells by DNA hybridization assay; assay type: functional, organism-based; details: human gammaherpesvirus 4, H1

Compound | EC50 (Human alphaherpesvirus 3 [1]) | EC50 (Human gammaherpesvirus 4 [2]) | EC50 (Human betaherpesvirus 5 [3]) | CC50 (HFF [4]) | EC50 (Human betaherpesvirus 5 [6]) | EC50 (Human alphaherpesvirus 1 [8]) | EC50 (Human betaherpesvirus 5 [9]) | EC50 (Murid betaherpesvirus 1) | EC50 (Human betaherpesvirus 5 [10]) | EC50 (Human alphaherpesvirus 1 [11]) | EC50 (Human betaherpesvirus 5 [12]) | EC50 (Human alphaherpesvirus 2) | CC50 [15] | other results
Nc1nc2c(ncn2/C=C2/CC23CCP(=O)(O)OC3)c(=O)[nH]1 (centres undefined) | > 300 µM | > 100 µM | 4 µM | > 300 µM | 11.6 µM | 40 µM | 2.4 µM | 0.4 µM | 3 µM | > 300 µM | 4 µM | > 300 µM |  | CC50 ([5]; akata): > 100 µM; CC50 (MEF): > 100 µM; CC50 (HFF [7]): > 100 µM; CC50 (KB): > 100 µM
Nc1nc2c(ncn2COCCO)c(=O)[nH]1 [ACYCLOVIR] |  |  |  | > 300 µM |  | 0.3 µM |  |  |  | 1.3 µM |  | 1.2 µM |  | EC50 (Human alphaherpesvirus 3 [13]): 4.4 µM
Nc1nc2c(ncn2/C=C2/CC2(CO)CCP(=O)(O)O)c(=O)[nH]1 (centres undefined) |  |  | 3.2 µM |  | 2.7 µM |  | 2.2 µM | 0.13 µM | 3 µM | 59.4 µM | 3.5 µM | 76.5 µM | > 100 µM | CC50 ([5]; Akata cells): > 100 µM; EC50 (Human alphaherpesvirus 1 [14]): 15 µM
Nc1nc2c(ncn2/C=C2\CC23CCP(=O)(O)OC3)c(=O)[nH]1 (centres undefined) |  | > 100 µM |  |  | > 300 µM | 100 µM | > 100 µM |  |  |  |  |  |  | 
Nc1nc2c(ncn2/C=C2\CC2(CO)CCP(=O)(O)O)c(=O)[nH]1 (centres undefined) | 191 µM | > 100 µM |  | > 300 µM |  | 100 µM | > 100 µM |  |  | > 300 µM |  | > 300 µM |  | EC50 (Human betaherpesvirus 5 [16]): > 300 µM
Nc1nc2c(ncn2/C=C2/CC2(CO)CO)c(=O)[nH]1 [FILOCICLOVIR] | > 380 µM |  | 8 µM |  |  |  | 0.46 µM | 0.27 µM | 28 µM | > 380 µM | 0.6 µM | > 380 µM | > 100 µM | CC50 [17]: > 380 µM; CC50 ([5]; Akata cells): 46 µM; CC50 [18]: > 380 µM; EC50 (Human alphaherpesvirus 1 [14]): > 100 µM; CC50 [19]: > 100 µM
Nc1nc(O)c2ncn(/C=C3/CC34COP(=O)(O)OC4)c2n1 (centres undefined) | > 301 µM |  |  |  |  |  |  | 7.2 µM |  | > 301 µM |  | 242 µM | > 100 µM | CC50 [20]: > 100 µM; CC50 [21]: 150 µM; CC50 [17]: > 301 µM; CC50 [18]: > 301 µM; EC50 (Human gammaherpesvirus 4 [22]): > 20 µM; CC50 [19]: > 100 µM
